In ChEMBL document CHEMBL5724801, “EUbOPEN Chemogenomics Library - Multiplex” (2024):
Values joined by “and” are separate entries in the source; they are usually repeats but may differ in a detail not shown here. Equal values may be shown once.

Tested on: HEK-293T
Assay: Multiplex assay against HEK293T
Assay type: toxicity, cell-based
Settings: human
Outline: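 Cells stained live at seeding with Hoechst33342, BioTracker Green Microtubule Cytoskeleton Dye, MitoTracker Red and Annexin V Alexa Fluor 680 were imaged on a CQ1 microscope at 37°C and 5% CO2 after compound addition. Their classification by CellPathfinder machine-learning gating ran from Hoechst high-intensity objects versus normal cells, to healthy, pyknosed or fragmented nuclei among normal cells, to mitotic or apoptotic among pyknosed cells. Tubulin, mitochondrial-mass and membrane-permeability phenotypes are per cents of healthy-nucleus cells.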

[1] = 12 h, 1 µM, compound concentration 1 uM
[2] = 12 h, 10 µM, compound concentration 10 uM
[3] = 24 h, 1 µM, compound concentration 1 uM
[4] = 24 h, 10 µM, compound concentration 10 uM
[5] = 48 h, 1 µM, compound concentration 1 uM
[6] = 48 h, 10 µM, compound concentration 10 uM

With `N#Cc1c(Oc2cccc(OS(=O)(=O)CCCC(F)(F)F)c2)cccc1C(F)(F)F` the “Population Apoptotic (%)” value [1] was 35% and 63%, the “Population Fragmented Nuclei (%)” value [1] was 4% and 6% and the “Population Healthy Nuclei (%)” value [1] was 86% and 75%. The “Population Hoechst High Intensity Objects (%)” value [1] was 5% and 11%, the “Population Membrane Permeable-Phenotype (%)” value [1] was 0% and the “Population Mitochondria Different-Phenotype (%)” value [1] was 46% and 60%. For the same molecule, the “Population Mitotic Cells (%)” value [1] was 65% and 36%, the “Population Normal (%)” value [1] was 94% and 88% and the “Population Pyknosed Nuclei (%)” value [1] was 8% and 17%. For the same molecule, the “Population Tubulin-Different-Phenotype (%)” value [1] was 38% and 28%, the “Total Cell Count” value [1] was 490 and 349 and the “Population Apoptotic (%)” value [2] was 42% and 44%. The “Population Fragmented Nuclei (%)” value [2] was 8% and 6%, the “Population Healthy Nuclei (%)” value [2] was 65% and 64% and the “Population Membrane Permeable-Phenotype (%)” value [2] was 0%. The “Population Mitochondria Different-Phenotype (%)” value [2] was 74% and 81%, the “Population Mitotic Cells (%)” value [2] was 57% and 55% and the “Population Normal (%)” value [2] was 89% and 59%. The “Population Pyknosed Nuclei (%)” value [2] was 25% and 28%, the “Population Tubulin-Different-Phenotype (%)” value [2] was 65% and 58% and the “Total Cell Count” value [2] was 290 and 318. For the same molecule, the “Population Apoptotic (%)” value [3] was 28% and 60%, the “Population Fragmented Nuclei (%)” value [3] was 10% and 8% and the “Population Healthy Nuclei (%)” value [3] was 77% and 81%. The “Population Hoechst High Intensity Objects (%)” value [3] was 3% and 9%, the “Population Membrane Permeable-Phenotype (%)” value [3] was 0% and the “Population Mitochondria Different-Phenotype (%)” value [3] was 34% and 48%. The “Population Mitotic Cells (%)” value [3] was 71% and 40%, the “Population Normal (%)” value [3] was 96% and 90% and the “Population Pyknosed Nuclei (%)” value [3] was 12% and 9%. For the same molecule, the “Population Tubulin-Different-Phenotype (%)” value [3] was 26% and 20%, the “Total Cell Count” value [3] was 654 and 412 and the “Population Apoptotic (%)” value [4] was 43% and 45%. The “Population Fragmented Nuclei (%)” value [4] was 9% and 10%, the “Population Healthy Nuclei (%)” value [4] was 77% and 61% and the “Population Membrane Permeable-Phenotype (%)” value [4] was 0%. The “Population Mitochondria Different-Phenotype (%)” value [4] was 66% and 68%, the “Population Mitotic Cells (%)” value [4] was 56% and 54% and the “Population Normal (%)” value [4] was 86% and 52%. For the same molecule, the “Population Pyknosed Nuclei (%)” value [4] was 13% and 27%, the “Population Tubulin-Different-Phenotype (%)” value [4] was 56% and 41% and the “Total Cell Count” value [4] was 338 and 312. For the same molecule, the “Population Apoptotic (%)” value [5] was 20% and 56%, the “Population Fragmented Nuclei (%)” value [5] was 13% and 12% and the “Population Healthy Nuclei (%)” value [5] was 81% and 82%. For the same molecule, the “Population Hoechst High Intensity Objects (%)” value [5] was 1% and 5%, the “Population Membrane Permeable-Phenotype (%)” value [5] was 1% and 0% and the “Population Mitochondria Different-Phenotype (%)” value [5] was 21% and 23%. The “Population Mitotic Cells (%)” value [5] was 79% and 43%, the “Population Normal (%)” value [5] was 98% and 94% and the “Population Pyknosed Nuclei (%)” value [5] was 5%. For the same molecule, the “Population Tubulin-Different-Phenotype (%)” value [5] was 15% and 13%, the “Total Cell Count” value [5] was 986 and 568 and the “Population Apoptotic (%)” value [6] was 44% and 58%. For the same molecule, the “Population Fragmented Nuclei (%)” value [6] was 11%, the “Population Healthy Nuclei (%)” value [6] was 78% and 69% and the “Population Membrane Permeable-Phenotype (%)” value [6] was 0%. The “Population Mitochondria Different-Phenotype (%)” value [6] was 44% and 47%, the “Population Mitotic Cells (%)” value [6] was 55% and 41% and the “Population Normal (%)” value [6] was 94% and 75%. For the same molecule, the “Population Pyknosed Nuclei (%)” value [6] was 10% and 18%, the “Population Tubulin-Different-Phenotype (%)” value [6] was 29% and 23% and the “Total Cell Count” value [6] was 464 and 363.

`Nc1nc(-c2ccco2)c2cnn(Cc3ccccc3F)c2n1` was tested, and the “Population Apoptotic (%)” value [1] was 37% and 36%, the “Population Fragmented Nuclei (%)” value [1] was 6% and 5% and the “Population Healthy Nuclei (%)” value [1] was 76% and 81%. The “Population Hoechst High Intensity Objects (%)” value [1] was 9% and 11%, the “Population Membrane Permeable-Phenotype (%)” value [1] was 0% and the “Population Mitochondria Different-Phenotype (%)” value [1] was 58% and 64%. The “Population Mitotic Cells (%)” value [1] was 62% and 63%, the “Population Normal (%)” value [1] was 90% and 88% and the “Population Pyknosed Nuclei (%)” value [1] was 16% and 13%. For the same molecule, the “Population Tubulin-Different-Phenotype (%)” value [1] was 41% and 23%, the “Total Cell Count” value [1] was 300 and 404 and the “Population Apoptotic (%)” value [2] was 33% and 40%. The “Population Fragmented Nuclei (%)” value [2] was 7% and 6%, the “Population Healthy Nuclei (%)” value [2] was 73% and 76% and the “Population Hoechst High Intensity Objects (%)” value [2] was 8% and 12%. The “Population Membrane Permeable-Phenotype (%)” value [2] was 0%, the “Population Mitochondria Different-Phenotype (%)” value [2] was 61% and 68% and the “Population Mitotic Cells (%)” value [2] was 66% and 60%. The “Population Normal (%)” value [2] was 91% and 87%, the “Population Pyknosed Nuclei (%)” value [2] was 19% and 17% and the “Population Tubulin-Different-Phenotype (%)” value [2] was 43% and 26%. For the same molecule, the “Total Cell Count” value [2] was 306 and 265, the “Population Apoptotic (%)” value [3] was 30% and 28% and the “Population Fragmented Nuclei (%)” value [3] was 7% and 9%. The “Population Healthy Nuclei (%)” value [3] was 77% and 81%, the “Population Hoechst High Intensity Objects (%)” value [3] was 7% and 5% and the “Population Membrane Permeable-Phenotype (%)” value [3] was 0%. The “Population Mitochondria Different-Phenotype (%)” value [3] was 36% and 46%, the “Population Mitotic Cells (%)” value [3] was 69% and 71% and the “Population Normal (%)” value [3] was 92% and 94%. The “Population Pyknosed Nuclei (%)” value [3] was 15% and 9%, the “Population Tubulin-Different-Phenotype (%)” value [3] was 26% and 17% and the “Total Cell Count” value [3] was 396 and 514. For the same molecule, the “Population Apoptotic (%)” value [4] was 38% and 35%, the “Population Fragmented Nuclei (%)” value [4] was 11% and the “Population Healthy Nuclei (%)” value [4] was 67%. The “Population Hoechst High Intensity Objects (%)” value [4] was 6% and 10%, the “Population Membrane Permeable-Phenotype (%)” value [4] was 2% and 0% and the “Population Mitochondria Different-Phenotype (%)” value [4] was 52% and 59%. The “Population Mitotic Cells (%)” value [4] was 61% and 64%, the “Population Normal (%)” value [4] was 93% and 89% and the “Population Pyknosed Nuclei (%)” value [4] was 21%. The “Population Tubulin-Different-Phenotype (%)” value [4] was 31% and 23%, the “Total Cell Count” value [4] was 334 and 328 and the “Population Apoptotic (%)” value [5] was 32% and 28%. For the same molecule, the “Population Fragmented Nuclei (%)” value [5] was 12% and 14%, the “Population Healthy Nuclei (%)” value [5] was 75% and 78% and the “Population Hoechst High Intensity Objects (%)” value [5] was 3% and 4%. For the same molecule, the “Population Membrane Permeable-Phenotype (%)” value [5] was 1%, the “Population Mitochondria Different-Phenotype (%)” value [5] was 31% and 21% and the “Population Mitotic Cells (%)” value [5] was 67% and 71%. The “Population Normal (%)” value [5] was 96% and 95%, the “Population Pyknosed Nuclei (%)” value [5] was 12% and 7% and the “Population Tubulin-Different-Phenotype (%)” value [5] was 18% and 14%. For the same molecule, the “Total Cell Count” value [5] was 641 and 769, the “Population Apoptotic (%)” value [6] was 36% and 28% and the “Population Fragmented Nuclei (%)” value [6] was 16% and 13%. The “Population Healthy Nuclei (%)” value [6] was 73% and 74%, the “Population Hoechst High Intensity Objects (%)” value [6] was 7% and the “Population Membrane Permeable-Phenotype (%)” value [6] was 0%. For the same molecule, the “Population Mitochondria Different-Phenotype (%)” value [6] was 42% and 43%, the “Population Mitotic Cells (%)” value [6] was 63% and 71% and the “Population Normal (%)” value [6] was 92%. For the same molecule, the “Population Pyknosed Nuclei (%)” value [6] was 9% and 12%, the “Population Tubulin-Different-Phenotype (%)” value [6] was 19% and 15% and the “Total Cell Count” value [6] was 412 and 398.
